{
  "source": "paper PMC6172447",
  "about": "(iScience, 2018)",
  "key": {"[1]": {"test_system": "U2OS cells stably expressing EGFP-DFCP1", "assay": "Omegasome formation, EGFP-DFCP1 puncta by live-cell fluorescent microscopy", "format": "cell-based, human", "in_short": "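U2OS cells stably expressing EGFP-DFCP1 were given vehicle or 100 nM AZD8055, with or without 5 μM test compound, for 2.5 hr. They were imaged live by fluorescence microscopy in the green FITC channel. EGFP-DFCP1 objects per cell were counted in 20–25 cells per condition. Mean ± SEM; two-tailed unpaired t test.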"}, "[2]": {"test_system": "U2OS cells", "assay": "Phagophore formation, endogenous ATG12 immunofluorescence", "format": "cell-based, human"}, "[3]": {"test_system": "U2OS cells", "assay": "Autophagic turnover, BafA1-induced LC3B-II accumulation by immunoblotting", "format": "cell-based, human"}, "[4]": {"test_system": "nutrient-starved murine embryonic fibroblasts", "details": "1 μM, ref Petherick et al., 2015; cited from earlier work"}, "[5]": {"test_system": "ULK1", "details": "ref Egan et al., 2015; cited from earlier work"}, "[6]": {"test_system": "AMPK", "assay": "KinaseProfiler radiometric assay, AMPK", "format": "biochemical, human", "details": "selectivity profiling, 40 nM ULK-101 or 15 nM ULK-100"}, "[7]": {"test_system": "327 recombinant human kinases", "assay": "KinaseProfiler radiometric selectivity profiling, wild-type human kinase panel", "format": "biochemical", "details": "326 non-ULK1 kinases; 500 nM SBI-0206965, 40 nM ULK-101, or 15 nM ULK-100"}, "[8]": {"details": "5 μM ULK-101 co-treatment with 100 nM AZD8055, 2.5 hr"}},
  "data": [
    {"smiles": "COc1ccc(-c2ccc3c(N4CCOC[C@@H]4C)nc(N4CCOC[C@@H]4C)nc3n2)cc1CO", "note": "[AZD8055, reference compound]", "values": [
      {"measurement": "Increase in abundance of DFCP1-positive puncta", "setting": "[1]; 100 nM AZD8055, 2.5 hr, vs vehicle", "value": "over 3 fold"},
      {"measurement": "ATG12-positive puncta formation", "setting": "[2]; 100 nM AZD8055, 2.5 hr", "value": "distinct ATG12-positive puncta"},
      {"measurement": "Increase in BafA1-induced LC3B-II accumulation", "setting": "[3]; 100 nM AZD8055, within 1 hr", "value": "over 2 fold"}
    ]},
    {"smiles": "CN1CCc2cc(Nc3ncc(C4CC4)c(NCCCNC(=O)C4CCC4)n3)ccc2C1", "note": "[MRT68921]", "values": [
      {"measurement": "Effect on BafA1-induced LC3-II accumulation", "setting": "[4]", "value": "block BafA1-induced LC3-II accumulation"}
    ]},
    {"smiles": "CNC(=O)c1ccccc1Oc1nc(Nc2cc(OC)c(OC)c(OC)c2)ncc1Br", "note": "[SBI-0206965]", "values": [
      {"measurement": "Effect on Beclin 1 Ser15 phosphorylation in cells", "setting": "[5]", "value": "reduce Beclin 1 Ser15 phosphorylation"}
    ]},
    {"smiles": "CC(C)[C@H](NC(=O)c1cc(-c2cnn3cc(-c4ccc(OCCN5CCCCC5)cc4)cnc23)cs1)C(F)(F)F", "note": "[ULK-100]", "values": [
      {"measurement": "AMPK inhibition in vitro", "setting": "[6]", "value": "inhibited"}
    ]},
    {"smiles": "O=C(N[C@@H](C1CC1)C(F)(F)F)c1cc(-c2cnn3cc(-c4ccc(F)cc4)cnc23)cs1", "note": "[ULK-101]", "values": [
      {"measurement": "Number of other kinases inhibited at least 75% as well as ULK1", "setting": "[7]", "value": "four"},
      {"measurement": "AMPK inhibition in vitro", "setting": "[6]", "value": "spared"},
      {"measurement": "Effect on AZD8055-induced formation of DFCP1-positive structures", "setting": "[1]; [8]", "value": "completely abrogated"},
      {"measurement": "Effect on AZD8055-induced ATG12-positive puncta", "setting": "[2]; [8]", "value": "strongly suppressed"},
      {"measurement": "Effect on AZD8055-induced increase of BafA1-induced LC3B-II accumulation", "setting": "[3]; 5 μM ULK-101 with 100 nM AZD8055, 3 hr", "value": "negated"}
    ]}
  ]
}
